# Data from ChEMBL document CHEMBL2046427, “Nonhematotoxic naphthalene diimide modified by polyamine: synthesis and biological evaluation” (J Med Chem, 2012).
# Calls of active or inactive are those of the source. No cut-off for these calls is given here.
# How the values were obtained:
# Mus musculus [1] = test: Toxicity in mouse H22 cells bearing Kunming mouse assessed pathological changes in kidney at 0.2 mg/kg, iv administered for 7 days measured on day 8 by hematoxylin and eosin staining relative to vehicle treated control; assay type: organism-based; design: dose 0.2 mg/kg, route intravenous; conditions: in vivo, 168 h
# MDA-MB-231 = test: Cytotoxicity against human MDA-MB-231 cells after 48 hrs by MTT assay; assay type: functional, cell-based; conditions: MDA-MB-231, 48 h
# Method in brief: (§1)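 MTT conversion assay at 37 °C, 5% CO₂. […] Inhibition relative to untreated cells as 100%; IC50 by linear regression, mean of three independent experiments.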
# Mus musculus [2] = test: Toxicity in mouse H22 cells bearing Kunming mouse assessed as change in thymus index number at 0.2 mg/kg, iv administered for 7 days measured on day 8 relative to vehicle treated control; assay type: organism-based; design: dose 0.2 mg/kg, route intravenous; conditions: in vivo, 168 h
# Method in brief: (§2)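 Tumour-bearing Kunming mice (10/group) dosed iv daily for 7 days, then killed on day 8. Blood and bone marrow counted on a Coulter counter for platelets, RBC, WBC and marrow cells. Spleen and thymus weighed; organ index (%) = (organ weight/body weight) × 100. Mean ± SD; Student's t test or ANOVA with q test versus saline.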
# HepG2 [3] = test: Cytotoxicity in human HepG2 cells assessed as decrease in mitochondrial membrane potential at 10 uM after 48 hrs by fluorescence-based high-content screening assay; assay type: functional, cell-based
# Mus musculus [4] = test: Toxicity in mouse H22 cells bearing Kunming mouse assessed as weight loss at 0.2 mg/kg, iv administered for 7 days measured on day 8 relative to vehicle treated control; assay type: organism-based; design: dose 0.2 mg/kg, route intravenous; conditions: in vivo, 168 h
# Method in brief: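 Body weight tracked during 7 consecutive days of daily iv dosing in tumour-bearing Kunming mice, with saline controls; animals killed on day 8.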
# H22 [5] = test: Antitumor activity against mouse H22 cells xenografted in Kunming mouse assessed as median survival time at 0.2 […], iv administered 24 hrs post-tumor injection for 7 days (reference value: 12.7 +/- 2.5 days); assay type: functional
# Method in brief: (§3)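 Kunming mice bearing H22 cells; iv (caudal vein) dosing or physiologic saline control started 24 h after inoculation and given for 7 consecutive days. Median survival time recorded per group; activity judged as increase in lifespan versus saline control.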
# HepG2 [6] = test: Cytotoxicity against human HepG2 cells assessed as mitochondrial permeability augmentation after 48 hrs by fluorescence-based high-content screening assay; assay type: functional, cell-based
# Method in brief: (§4)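 HepG2 seeded 5 × 10³/well; after 12 h treated at 1, 5, 10, 15 and 30 μM for 48 h. Multiparameter cytotoxicity kit staining imaged by high-content screening: Hoechst 33342 for nuclear morphology, permeability dye (green nuclei) for membrane integrity, mitochondrial potential dye, and a weak-base dye for lysosomal mass/pH.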
# Mus musculus [7] = test: Toxicity in mouse H22 cells bearing Kunming mouse assessed as change in spleen index number at 0.2 mg/kg, iv administered for 7 days measured on day 8 relative to vehicle treated control; assay type: organism-based; design: dose 0.2 mg/kg, route intravenous; conditions: in vivo, 168 h; method in brief: as §2
# HepG2 [8] = test: Cytotoxicity in human HepG2 cells assessed as loss of cell membrane integrity at 10 uM after 48 hrs by fluorescence-based high-content screening assay; assay type: functional
# Mus musculus [9] = test: Hematotoxicity in mouse H22 cells bearing Kunming mouse assessed as decrease in bone marrow cell numbers at 0.2 mg/kg, iv administered for 7 days measured on day 8 relative to vehicle treated control; assay type: organism-based; design: dose 0.2 mg/kg, route intravenous; conditions: in vivo, 168 h; method in brief: as §2
# HCT-116 = test: Cytotoxicity against human HCT116 cells after 48 hrs by MTT assay; assay type: functional, cell-based; conditions: HCT-116, 48 h; method in brief: as §1
# H22 [10] = test: Antimetastatic activity against mouse H22 cells xenografted in Kunming mouse assessed as decrease in lung tumor burden at 0.2 mg/kg, iv administered on day 11 post-tumor injection for 7 days measured on day 18 relative to vehicle treated control; assay type: functional, organism-based; design: dose 0.2 mg/kg
# HepG2 [11] = test: Cytotoxicity against human HepG2 cells assessed as acruement in lysosomal mass/pH after 48 hrs by fluorescence-based high-content screening assay; assay type: functional, cell-based; method in brief: as §4
# H22 [12] = test: Antitumor activity against mouse H22 cells xenografted in Kunming mouse assessed as median survival time at 0.2 […], iv administered 24 hrs post-tumor injection for 7 days relative to vehicle treated control; assay type: functional; method in brief: as §3
# Mus musculus [13] = test: Toxicity in mouse H22 cells bearing Kunming mouse assessed pathological changes in brain at 0.2 mg/kg, iv administered for 7 days measured on day 8 by hematoxylin and eosin staining relative to vehicle treated control; assay type: organism-based; design: dose 0.2 mg/kg, route intravenous; conditions: in vivo, 168 h
# HepG2 [14] = test: Cytotoxicity in human HepG2 cells assessed as mitochondrial membrane damage at 10 uM after 48 hrs by fluorescence-based high-content screening assay; assay type: functional, cell-based
# Mus musculus [15] = test: Toxicity in mouse H22 cells bearing Kunming mouse assessed as decrease in platelet number at 0.2 mg/kg, iv administered for 7 days measured on day 8 relative to vehicle treated control; assay type: organism-based; design: dose 0.2 mg/kg, route intravenous; conditions: in vivo, 168 h; method in brief: as §2
# HepG2 [16] = test: Induction of apoptosis in human HepG2 cells assessed as phosphatidylserine externalisation at 10 uM after 48 hrs by annexinV/FITC-based high-content screening assay; assay type: functional, cell-based
# Method in brief: (§5)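 HepG2 in 24-well plates treated at 10 μM for 48 h, harvested and stained with annexin V–FITC/propidium iodide kit or cleaved caspase 3 indirect immunofluorescence. Imaging by high-content screening with target-activation analysis; comparison against control.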
# Mus musculus [17] = test: Toxicity in mouse H22 cells bearing Kunming mouse assessed pathological changes in liver at 0.2 mg/kg, iv administered for 7 days measured on day 8 by hematoxylin and eosin staining relative to vehicle treated control; assay type: organism-based; design: dose 0.2 mg/kg, route intravenous; conditions: in vivo, 168 h
# Mus musculus [18] = test: Toxicity in mouse H22 cells bearing Kunming mouse assessed pathological changes in lung at 0.2 mg/kg, iv administered for 7 days measured on day 8 by hematoxylin and eosin staining relative to vehicle treated control; assay type: organism-based; design: dose 0.2 mg/kg, route intravenous; conditions: in vivo, 168 h
# H22 [19] = test: Antimetastatic activity against mouse H22 cells xenografted in Kunming mouse assessed as tumor weight at 0.2 mg/kg, iv administered on day 11 post-tumor injection for 7 days measured on day 18 (reference value: 0.34 +/- 0.15 g); assay type: functional
# H22 [20] = test: Antimetastatic activity against mouse H22 cells xenografted in Kunming mouse assessed as decrease in lung metastasis focuses at 0.2 mg/kg, iv administered on day 11 post-tumor injection for 7 days measured on day 18 relative to vehicle treated control; assay type: functional, organism-based; design: dose 0.2 mg/kg
# HepG2 [21] = test: Cytotoxicity against human HepG2 cells assessed as decrease in mitochondrial membrane potential after 48 hrs by fluorescence-based high-content screening assay; assay type: functional, cell-based; method in brief: as §4
# Mus musculus [22] = test: Toxicity in mouse H22 cells bearing Kunming mouse assessed as decrease in white blood cells number at 0.2 mg/kg, iv administered for 7 days measured on day 8 relative to vehicle treated control; assay type: organism-based; design: dose 0.2 mg/kg, route intravenous; conditions: in vivo, 168 h; method in brief: as §2
# HepG2 [23] = test: Induction of apoptosis in human HepG2 cells assessed as reactive oxygen species generation at 10 uM after 48 hrs by […]-based staining; assay type: functional, cell-based
# Method in brief: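 HepG2 given 10 μM for 48 h; intracellular ROS by DCFH-DA staining imaged by high-content screening, compared with untreated control.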
# H22 [24] = test: Antitumor activity against mouse H22 cells xenografted in Kunming mouse assessed as tumor growth inhibition at 0.2 mg/kg, iv administered on day 8 post-tumor injection for 7 days measured on day 16 relative to vehicle treated control; assay type: functional; conditions: read-out: GI
# Method in brief: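 Male Kunming mice, 5 weeks, 18−22 g, injected sc with 2 × 10⁶ H22 cells. From day 8, randomized groups got caudal vein injection (0.2 or 5 mg/kg, or physiologic saline) for 7 consecutive days. On day 16 tumours excised and weighed; inhibitory rate (%) = [(A − B)/A] × 100 using mean tumour weights of control (A) and treated (B). Tumours formalin-fixed, H&E-stained.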
# HepG2 [25] = test: Cytotoxicity in human HepG2 cells assessed as gain in lysosomal mass/pH at 10 uM after 48 hrs by fluorescence-based high-content screening assay; assay type: functional, cell-based
# Mus musculus [26] = test: Toxicity in mouse H22 cells bearing Kunming mouse assessed pathological changes in heart at 0.2 mg/kg, iv administered for 7 days measured on day 8 by hematoxylin and eosin staining relative to vehicle treated control; assay type: organism-based; design: dose 0.2 mg/kg, route intravenous; conditions: in vivo, 168 h
# HepG2 [27] = test: Induction of apoptosis in human HepG2 cells assessed as caspase 3 activation at 10 uM after 48 hrs by indirect immunofluorescence method; assay type: functional, cell-based; method in brief: as §5
# HepG2 [28] = test: Cytotoxicity against human HepG2 cells after 48 hrs by MTT assay; assay type: functional, cell-based; conditions: HepG2, 48 h; method in brief: as §1
# Mus musculus [29] = test: Toxicity in mouse H22 cells bearing Kunming mouse assessed pathological changes in spleen at 0.2 mg/kg, iv administered for 7 days measured on day 8 by hematoxylin and eosin staining relative to vehicle treated control; assay type: organism-based; design: dose 0.2 mg/kg, route intravenous; conditions: in vivo, 168 h
# HepG2 [30] = test: Cytotoxicity against human HepG2 cells assessed as cell nuclear shrinkage after 48 hrs by Hoechst 33342-based fluorescence-based high-content screening assay; assay type: functional; method in brief: as §4
# H22 [31] = test: Antitumor activity against mouse H22 cells xenografted in Kunming mouse assessed as decrease in cell survival at 0.2 mg/kg, iv administered on day 8 post-tumor injection for 7 days measured on day 16 by hematoxylin and eosin staining relative to vehicle treated control; assay type: functional, organism-based; design: dose 0.2 mg/kg
# Mus musculus [32] = test: Toxicity in mouse H22 cells bearing Kunming mouse assessed as decrease in red blood cells number at 0.2 mg/kg, iv administered for 7 days measured on day 8 relative to vehicle treated control; assay type: organism-based; design: dose 0.2 mg/kg, route intravenous; conditions: in vivo, 168 h; method in brief: as §2
structure (smiles),measurement,setting,value
Cl.NCCCNCCCCNCCCN1C(=O)c2ccc3c4c(ccc(c24)C1=O)C(=O)N(CCCNCCCCNCCCN)C3=O,Activity,Mus musculus [1],Non-toxic
same,IC50,MDA-MB-231,0.45 µM
same,Activity,Mus musculus [2],Non-toxic
same,Activity,HepG2 [3],Active
same,Activity,Mus musculus [4],Non-toxic
same,MST,H22 [5],29.8 days
same,Activity,HepG2 [6],Dose-dependent effect
same,Activity,Mus musculus [7],Non-toxic
same,Activity,HepG2 [8],Active
same,Activity,Mus musculus [9],Non-toxic
same,IC50,HCT-116,0.13 µM
same,Activity,H22 [10],Active
same,Activity,HepG2 [11],Dose-dependent effect
same,Ratio,H22 [12],2.3
same,Activity,Mus musculus [13],Non-toxic
same,Activity,HepG2 [14],Active
same,Activity,Mus musculus [15],Non-toxic
same,Activity,HepG2 [16],Active
same,Activity,Mus musculus [17],Non-toxic
same,Activity,Mus musculus [18],Non-toxic
same,Activity,H22 [19],0.17 g
same,Activity,H22 [20],Active
same,Activity,HepG2 [21],Dose-dependent effect
same,Activity,Mus musculus [22],Non-toxic
same,Activity,HepG2 [23],Active
same,inhibition in vivo at 0.2 mg/kg,H22 [24],51.8%
same,Activity,HepG2 [25],Active
same,Activity,Mus musculus [26],Non-toxic
same,Activity,HepG2 [27],Active
same,IC50,HepG2 [28],1.22 µM
same,Activity,Mus musculus [29],Non-toxic
same,Activity,HepG2 [30],Dose-dependent effect
same,Activity,H22 [31],Active
same,Activity,Mus musculus [32],Non-toxic
